Assay results gathered from unrelated publications.
Each line is one published result; the experiments were not run side by side.
Target: 3-phosphoinositide-dependent protein kinase 1 (PDPK1, Homo sapiens, UniProt O15530)
Action: inhibitor

Compound	test	setting	inhibition
CC(C)COc1cccc(Cl)c1-c1cc2cnc(N)nc2nc1N1C[C@@H]2[C@@H](N)[C@@H]2C1	enzyme activity, FRET	25 µM	0%
CS(=O)(=O)Nc1cccc(-c2csc(NC(=O)CSc3nc4nccnc4c(=O)n3CCc3ccccc3)n2)c1	enzyme activity	10 µM	7%
c1ccc(CNc2nc(N3CCOc4ccccc43)nc3c2CCCC3)cc1	target engagement in cells, chemoproteomics	20 mM	-11.8%
CN(c1ncccc1CNc1nc(Nc2ccc3c(c2)CC(=O)N3)ncc1C(F)(F)F)S(C)(=O)=O	enzyme activity	1 µM	36%
CN1CC(Oc2cnc(C#N)cc2-c2ccn3nc(NC(=O)C4CC4)cc3c2)C1	enzyme activity	1 µM	12%
CNC(=O)c1cc(Oc2ccc(NC(=O)Nc3ccc(Cl)c(C(F)(F)F)c3)cc2)ccn1	enzyme activity	10 µM	8%
C=CC(=O)Nc1cc(Nc2nccc(Nc3cc(Cl)c(F)cc3C(C)(C)O)n2)c(OC)cc1N1CC[C@@H](N(C)C)C1	enzyme activity	1 µM	-2%
COc1cc2ncnc(Nc3ccc(Oc4ccccc4)cc3C)c2cc1OC	enzyme activity	1 µM	-2%
CCCCNc1ncc2c(-c3ccc(F)cc3)nn(C[C@H]3CC[C@H](N)CC3)c2n1	target engagement in cells, chemoproteomics	20 mM	7.1%
CN(C)C1CCN(CC#Cc2nn(C3CCCC3)c3nc(NCc4ccccc4)ncc23)C1 (stereo not drawn)	enzyme activity, FRET	0.1 µM	0%
Cc1ccc(Nc2nccc(N(C)c3ccc4c(C)n(C)nc4c3)n2)cc1S(N)(=O)=O	enzyme activity	10 µM	34%
COc1cc(C[C@H]2C(=O)OC[C@@H]2Cc2ccc(OC)c(OC)c2)ccc1O	enzyme activity, ADP detection	100 µM	18.6%
